pKd: −log10 of the molar value. Converted amounts (≈) assume the structure as drawn. The source made the active and inactive calls. No cut-off for these calls is given here.
Experiments:
Bacterial 70S ribosome = assay: Displacement of [14C]-erythromycin from Escherichia coli K-12 70S ribosome after 10 mins by competitive binding assay
How it was run: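 Tight-coupled 70S ribosomes (0.20 μM final) in buffer A (20 mM HEPES-KOH pH 7.6, 4.5 mM Mg acetate, 150 mM NH4 acetate, polyamines). [14C]-erythromycin held constant at 0.6 μM (150 dpm/pmol) with increasing unlabeled competitor, 10 min at 37°C. Mixture was diluted in cold buffer and filtered through cellulose nitrate, which was washed twice and counted. KD was derived from a competition binding equation.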

Escherichia coli [1] = assay: Antimicrobial activity against Escherichia coli TA531 harboring 23S rRNA A2058G mutant after 15 hrs; format: functional; conditions: TA531, 15 h
How it was run: (§1)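 E. coli TA531 lacking chromosomal rrn alleles and carrying plasmid-borne wild-type, A2058G or U2609C 23S rRNA. Grown overnight in LB with 100 μg/ml ampicillin, diluted and regrown. MIC was the lowest concentration arresting culture growth.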

Nucleic Acid [2] = assay: Binding affinity to Escherichia coli K-12 70S ribosome 23S rRNA U2609C mutant assessed as protection against DMS-induced modification of 23S rRNA domain V at nucleotides A2058 and A2059 by primer extension analysis
Escherichia coli K-12 [3] = assay: Binding affinity to Escherichia coli K-12 70S ribosome Pi complex assessed as inhibition of AcPhe-puromycin synthesis at 10 uM after 2 mins by liquid scintillation counting
How it was run: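 Pi complex: Ac[3H]Phe-tRNA bound at the P-site of MF-mRNA-programmed 70S ribosomes (0.3 μM ribosomes, 2.0 μM mRNA, 0.5 μM tRNA; buffer A, pH 7.6, 4.5 mM Mg2+; 37°C 15 min), free of unbound donor. Reacted with 1 mM puromycin at 37°C for 2 min, with or without 10 μM antibiotic. Duplicates.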

Nucleic Acid [4] = assay: Binding affinity to Escherichia coli K-12 70S ribosome 23S rRNA assessed as protection against CMCT-induced modification of 23S rRNA […] by primer extension analysis; format: nucleic-acid assay
Escherichia coli [5] = assay: Antimicrobial activity against Escherichia coli TA531 harboring 23S rRNA U2609C mutant after 15 hrs; format: functional; conditions: TA531, 15 h; how it was run: as §1
Nucleic Acid [6] = assay: Binding affinity to Escherichia coli K-12 70S ribosome 23S rRNA assessed as enhancement of DMS-induced modification of 23S rRNA domain II at nucleotides A752 by primer extension analysis; format: nucleic-acid assay
How it was run: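 70S ribosomes (50 pmol) activated 5 min at 37°C in 20 mM HEPES/KOH pH 7.8, 20 mM MgCl2, 300 mM KCl. Antibiotic added in the same buffer for 10 min at 37°C, then cooled on ice. DMS modification followed, then SDS/EDTA buffer, phenol/chloroform extraction and ethanol precipitation of rRNA. Repeated up to four times.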

Escherichia coli [7] = assay: Antimicrobial activity against chromosomal rrn allele deficient-Escherichia coli TA531 after 15 hrs; format: functional; conditions: TA531, 15 h; how it was run: as §1
[8] = target: T1, Bacterial 70S ribosome (Bacteria) (UniProt P0A7V0+P60723+P0AG67+P0A7R5+P0A7R9+P0A7S3+P0A7S9+P0AG59+P0ADZ4+P0A7T3+P0AG63+P0A7T7+P0A7U3+P0A7U7+P68679+P0A7V3+P0A7V8+P0A7W1+P02358+P02359+P0A7W7+P0A7X3+P0A7J3+P0A7J7+P0AA10+P0ADY3+P02413+P0ADY7+P0AG44+P0C018+P0A7K6+P0A7L0+P0A7L3+P0AG48+P61175+P0ADZ0+P60624+P68919+P0A7L8+P0A7M2+P0A7M6+P60422+P0AG51+P0A7N1+P0A7M9+P0A7N4+P0A7N9+P0A7P5+P0A7Q1+Q2EEQ2+P0A7Q6+P60438+P62399+P0AG55+P0A7K2); assay: Inhibition of poly(A)-dependent synthesis of poly(Lys) using Escherichia coli K-12 70S ribosome at 20 uM after 1 hr by liquid scintillation counting
How it was run: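 Poly(A)-programmed tight-coupled 70S ribosomes (0.5 μM) were preincubated 10 min at 37°C with antibiotic in buffer A. The mix held [3H]lysine (3 nmol, 500 dpm/pmol), bulk E. coli tRNA, 3 mM ATP, 1.5 mM GTP, 5 mM acetyl phosphate and S-100 fraction. Incubated 1 h at 37°C, followed by hot TCA (with 0.25% sodium wolframate) precipitation onto glass fiber filters and scintillation counting.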

[9] = target: T1, Bacterial 70S ribosome (Bacteria); assay: Inhibition of poly(U)-dependent synthesis of poly(Phe) using Escherichia coli K-12 70S ribosome at 20 uM after 30 mins by liquid scintillation counting
Escherichia coli K-12 [10] = assay: Binding affinity to Escherichia coli K-12 Pi complex of 70S ribosome Pi complex U2609C mutant assessed as blockade of tylosin-induced inhibition of AcPhe-puromycin synthesis at 10 uM after 2 mins by liquid scintillation counting
How it was run: (§2)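 Pi complexes were formed on ribosomes carrying the A2058G or U2609C mutation (Ac[3H]Phe-tRNA at the P-site of MF-mRNA-programmed 70S; buffer A). Complexes were pre-exposed to antibiotic (final 10 μM) at 37°C for 2 min, then tylosin was added (final 5 μM). They were then reacted with 1 mM puromycin at 37°C for 2 min to measure AcPhe-puromycin formation.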

Nucleic Acid [11] = assay: Binding affinity to Escherichia coli K-12 70S ribosome 23S rRNA assessed as protection against DMS-induced modification of 23S rRNA […] by primer extension analysis; format: nucleic-acid assay
Escherichia coli K-12 [12] = assay: Binding affinity to Escherichia coli K-12 70S ribosome Pi complex assessed as dissociation rate constant at 2 uM
Nucleic Acid [13] = assay: Binding affinity to Escherichia coli K-12 70S ribosome 23S rRNA A2062 mutant assessed as protection against DMS-induced modification of 23S rRNA domain II at nucleotides A752 and by primer extension analysis; format: nucleic-acid assay
Escherichia coli K-12 [14] = assay: Binding affinity to Escherichia coli K-12 Pi complex of 70S ribosome Pi complex A2058G mutant assessed as blockade of tylosin-induced inhibition of AcPhe-puromycin synthesis at 10 uM after 2 mins by liquid scintillation counting; how it was run: as §2
Escherichia coli K-12 [15] = assay: Inhibition of poly(U)-dependent synthesis of poly(Phe) using Escherichia coli K-12 70S ribosome U2609C mutant at 50 uM after 1 hr by liquid scintillation counting
[16] = target: T1, Bacterial 70S ribosome (Bacteria); assay: Inhibition of tRNA binding to Escherichia coli K-12 70S ribosome
[17] = target: T1, Bacterial 70S ribosome (Bacteria); assay: Inhibition of Ptase activity of Escherichia coli K-12 70S ribosome
[18] = target: T1, Bacterial 70S ribosome (Bacteria); assay: Inhibition of Escherichia coli K-12 70S ribosome dependent elongation factor G-dependent translocation
Escherichia coli K-12 [19] = assay: Inhibition of poly(U)-dependent synthesis of poly(Phe) using Escherichia coli K-12 70S ribosome A2058 mutant at 50 uM after 1 hr by liquid scintillation counting
Nucleic Acid [20] = assay: Binding affinity to Escherichia coli K-12 70S ribosome 23S rRNA A2062 mutant assessed as enhancement of DMS-induced modification of 23S rRNA domain V at nucleotides A2062 by primer extension analysis; format: nucleic-acid assay
Escherichia coli K-12 [21] = assay: Binding affinity to Escherichia coli K-12 70S ribosome Pi complex assessed as inhibition of AcPhe-puromycin synthesis at 5 uM after 2 mins by liquid scintillation counting

| SMILES | pKd (Bacterial 70S ribosome) | MIC (Escherichia coli [1]) [µg/mL] | Activity (Nucleic Acid [2]) | Activity (Nucleic Acid [4]) | MIC (Escherichia coli [5]) [µg/mL] | MIC (Escherichia coli [7]) [µg/mL] | inhibition [8] | inhibition [9] | Activity (Escherichia coli K-12 [10]) | Activity (Nucleic Acid [11]) | also measured |
| --- | --- | --- | --- | --- | --- | --- | --- | --- | --- | --- | --- |
| CC[C@H]1OC(=O)[C@H](C)[C@@H](O[C@H]2C[C@@](C)(OC)[C@@H](O)[C@H](C)O2)[C@H](C)[C@@H](O[C@@H]2O[C@H](C)C[C@H](N(C)C)[C@H]2O)[C@](C)(O)C[C@@H](C)C(=O)[C@H](C)[C@@H](O)[C@]1(C)O [ERYTHROMYCIN] | 7.82 | > 500 | Active | inactive | 128 (≈ 174 µM) | 128 (≈ 174 µM) | Active | inactive | Active | inactive | Activity (Escherichia coli K-12 [3]): inactive; Activity (Nucleic Acid [6]): Active |
| C[C@H]1C(=O)O[C@H](CCNC(=O)Cc2cccc(-c3ccco3)c2)[C@@]2(C)OC(=O)N[C@@H]2[C@@H](C)C(=O)[C@H](C)C[C@@](C)(O)[C@H](O[C@@H]2O[C@H](C)C[C@H](N(C)C)C2O)[C@@H](C)C1=O (stereo partly specified) [KOSAN-1325] | 8.12 | > 250 | Active | Active | 8 (≈ 10 µM) | 8 (≈ 10 µM) | Active | inactive | Active | Active | Kdiss (Escherichia coli K-12 [12]): 0.003 min⁻¹; Activity (Nucleic Acid [13]): Active; Activity (Escherichia coli K-12 [14]): Active; inhibition (Escherichia coli K-12 [3]): inactive; inhibition (Escherichia coli K-12 [15]): Active; inhibition [16]: inactive; inhibition [17]: inactive; inhibition [18]: inactive; inhibition (Escherichia coli K-12 [19]): inactive; Activity (Nucleic Acid [20]): Active |
| CC[C@H]1OC(=O)C[C@@H](O)[C@H](C)[C@@H](O[C@@H]2O[C@H](C)[C@@H](O[C@H]3C[C@@](C)(O)[C@@H](O)[C@H](C)O3)[C@H](N(C)C)[C@H]2O)[C@@H](CC=O)C[C@@H](C)C(=O)/C=C/C(C)=C/[C@@H]1CO[C@@H]1O[C@H](C)[C@@H](O)[C@@H](OC)[C@H]1OC |  |  |  |  |  |  |  |  |  |  | Activity (Escherichia coli K-12 [21]): Active |
| CC[C@H]1OC(=O)[C@H](C)C(=O)[C@H](C)[C@@H](O[C@@H]2O[C@H](C)C[C@H](N(C)C)[C@H]2O)[C@](C)(OC)C[C@@H](C)C(=O)[C@H](C)[C@H]2N(CCCCn3cnc(-c4cccnc4)c3)C(=O)O[C@]12C [TELITHROMYCIN] |  | > 150 |  |  | 64 (≈ 78.8 µM) | 16 (≈ 19.7 µM) |  |  |  |  |  |

Source: ChEMBL document CHEMBL1687727, “Distinct mode of interaction of a novel ketolide antibiotic that displays enhanced antimicrobial activity” (Antimicrob Agents Chemother, 2009)
